# CAL PDZ FP-1 = untagged CAL PDZ binding inhibitors, primary screen, biochemical, fluorescence polarization, HTS; inhibition, % at 24.9 µM; purified CAL PDZ, TMR-peptide fluorescence polarization, 1 h; 300,000 tested, 0.92% active; AID 602252, 2012;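 active means mean inhibition of at least 30% with at least half of replicates also reaching 30%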;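 further: 0% = DMSO neutral control and 100% = excess unlabeled competitor peptide PRC23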
# Cneo AK release = Cryptococcus neoformans cell lysis inducers, primary screen, AK release luminescence, single concentration | C. neoformans lysis, adenylate kinase release luminescence, 4 h; normalised: neutral wells 0, clomiphene wells 100 | lysis activity, % at 15 µM | 360,000 tested, 0.2% active;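 active means mean lysis activity across replicates of at least 80%, whatever share of replicates individually reach that level; inactive means mean lysis activity below 80%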
#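 Schedule: static 4 h at 37 °C with compound, 1 h detection; system: C. neoformans cells; benchmarks: Clomiphene as positive control; buffer or medium: fresh YPD medium; measure: luminescence rise reflecting yeast cell lysis; measured by: luminescent adenylate kinase detection reagent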
# miR-122 sensor = miR-122 Renilla sensor signal increase in Huh7, primary screen, miR-122 inhibitor project, cell-based, single point, plate reader; 340,000 tested, 0.3% active; Huh7 miR-122 Renilla luciferase sensor, 48 h; neutral wells = 0, positive control = 100; activation (reporter increase), % at 12.5 µM;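 active means mean replicate activation score at least 90 and every replicate individually at or above 90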;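 further: higher luciferase means less miR-122 activity so hits act as miR-122 inhibitors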
# PglD DTNB = C. jejuni PglD acetyltransferase inhibitors, primary screen, biochemical, DTNB colorimetric, single point. UDP-N-acetylbacillosamine N-acetyltransferase PglD (Campylobacter jejuni). purified PglD enzyme, DTNB colorimetric CoA detection. inhibition, % at 12.5 µM. 360,000 tested, 0.098% active. AID 602405, 2012; in the data active means inhibition above about 16%, passing the limit was not always enough
# CAL PDZ FP-2 = CAL PDZ peptide-binding inhibitors, primary screen, biochemical, fluorescence polarization, Cer-tagged CAL PDZ, HTS; purified CAL PDZ, TMR-peptide fluorescence polarization, 1 h; inhibition, % at 20 µM; 330,000 tested, 0.02% active; AID 504414, 2011;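 active means highest replicate inhibition of at least 40%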;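 further: plate controls were DMSO neutral control wells for no effect and unlabeled competitor peptide control wells for full effect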
#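 System: purified tagged CAL PDZ domain construct (CerCALP). Schedule: 1 h incubation at room temperature before polarization reading. Medium: 25 mM sodium phosphate pH 7.4, 150 mM NaCl, TCEP, IgG, Thesit. Read-out: percent inhibition from loss of millipolarization. Measured by: FP readout, S and P plane fluorescence. Probe or stimulus: fluorescent TMR peptide probe.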
# Numbers without * were called inactive; . = no result given; [ ] = remark or other dose. Only some compounds are listed: those with a hit (about 1.1% of all), similar ones and a draw of the others.
SMILES,CAL PDZ FP-1,Cneo AK release,miR-122 sensor,PglD DTNB,CAL PDZ FP-2
Cc1ccc(S(=O)(=O)NCc2ccco2)c(C)c1C,0,3,107*,1,1
Cc1cc(NC(=O)c2ccc(C#N)cc2)n(-c2ccccn2)n1,78*,.,.,.,0
O=C(N[C@@H](Cc1c[nH]c2ccccc12)C(=O)O)C1CCN(S(=O)(=O)c2ccc(Cl)cc2)CC1,32*,0,-4,-9,-1
O=C(C1CC(=O)N(c2ccc3c(c2)OCCO3)C1)N1CCN(S(=O)(=O)c2cccc(F)c2)CC1 (stereo unspecified),-3,-3,.,-1,-1
O=C(c1cccc(F)c1)N1C[C@H]2[C@@H](c3ccccc31)[C@@H](CO)N2C(=O)c1ccc(F)cc1,.,-4,192*[16.7 µM],-2,.
CCn1c(C)nnc1SCC(=O)Nc1cccc(Cl)c1,.,-4,2,-10,-2
CC1=C([N+](=O)[O-])C(c2ccc(Cl)cc2)NC(=O)N1C (stereo unspecified),0,3,-3,-5,0
CO[C@H]1O[C@H](CO)[C@@H](OC(=O)Nc2ccccc2)[C@H](OC(=O)Nc2ccc3c(c2)OCO3)[C@@H]1OC(=O)Nc1ccc2c(c1)OCO2,.,100*,.,2,.
Cc1ccc(-c2cc(C(=O)NCCCn3ccnc3)c3ccccc3n2)s1,-19,-9,123*,7,0
CC(C)NC(=O)Nc1ccc2c(c1)CC(=O)N([C@H](C)CO)C[C@@H](C)[C@@H](CN(C)Cc1ccc3c(c1)OCO3)O2,.,0,5[16.7 µM],10,.
CCC(=O)N1C[C@H](C)[C@@H](OC)CN(C)C(=O)c2cc(NS(=O)(=O)CC)ccc2OC[C@@H]1C,.,1,5[16.7 µM],1,.
CC1CCCN(C(=O)CCCNC(=O)c2ccc(Cl)cc2)C1 (stereo unspecified),.,5,-9,-5,-1
CCOc1ccccc1C(=O)NCC(=O)OCC(=O)N1CCCC1,44*,0,-5,-2,0
CCCn1nnnc1SCC(=O)N1CCCCC1,14,7,.,5,-3
O=C(NNS(=O)(=O)c1ccccc1[N+](=O)[O-])c1cccc(Br)c1,51*,2,-7,-2,-1
CCOC(=O)N1CCN(C(=O)c2ccc3c(=O)n(-c4ccc(OC)cc4OC)c(=S)[nH]c3c2)CC1,82*,-1,-3,-1,-3
CN1CCN(C(=O)CC2C(=O)NCCN2Cc2ccc(-c3ccccc3)cc2)CC1 (stereo unspecified),71*,.,.,.,-1
COc1ccc(OC)c(S(=O)(=O)N2CCCCCC2)c1,-3,-5,17,7,-1
C[C@@H]1CN([C@@H](C)CO)C(=O)CCCn2nncc2CO[C@@H]1CN(C)Cc1ccccc1C(F)(F)F,.,8,4[16.7 µM],-1,.
Cc1ccc2c(=O)cc(C(=O)Nc3ccc(S(=O)(=O)Nc4onc(C)c4C)cc3)oc2c1,.,2,.,1,-4
O=C(C[C@H]1CC[C@H](NC(=O)Cc2ccccn2)[C@H](CO)O1)NCCc1ccccc1,.,4,.,-2,.
O=C1CC(c2ccccc2)=C(c2ccccc2)C1,-4,0,.,3,50*
O=C(Nc1ccc2c(c1)OCO2)C1CC(c2cccc(Br)c2)=NO1 (stereo unspecified),42*,1,35,-1,.
CCSc1ccc(C(=O)Nc2cccc(C)n2)cc1[N+](=O)[O-],-3,.,.,.,1
C/C=C/c1ccc([C@H]2[C@@H](CO)N(C(=O)Nc3ccccc3F)[C@H]2C#N)cc1,.,3,.,0,.
SMILES,CAL PDZ FP-1,Cneo AK release,miR-122 sensor,PglD DTNB,CAL PDZ FP-2
CCCNC(=O)N1C[C@@H](O)COC[C@@H]2O[C@@H](CC(=O)N3CCOCC3)CC[C@H]21,.,3,-2[16.7 µM],3,.
Cc1c(C(=O)C(=O)NCc2ccco2)c2ccccc2n1C,56*,.,.,.,2
Cc1ccnc2nc(C(=O)OCCOc3ccc(Cl)cc3)nn12,-1,.,.,.,-1
C[C@@H]1CCCCO[C@@H](CN(C)CC2CCCCC2)[C@@H](C)CN([C@H](C)CO)C(=O)c2cc(NC(=O)CCC(F)(F)F)ccc2O1,.,-28,104*[16.7 µM],0,.
C[C@@H]1CN([C@H](C)CO)C(=O)c2cc(NS(=O)(=O)c3ccc(Cl)cc3)ccc2O[C@H]1CN(C)CC1CCCCC1,.,0,-2[16.7 µM],3,.
CO[C@@H]1CN(C)C(=O)c2cc(NC(=O)C3CC3)ccc2OC[C@H](C)N(C(=O)c2ccncc2)C[C@H]1C,.,102*,-6[16.7 µM],-1,.
C[C@H](CO)N1C[C@H](C)[C@@H](CN(C)C(=O)Nc2cccc3ccccc23)OCCCC[C@H](C)Oc2ccc(NS(=O)(=O)c3ccccc3)cc2C1=O,.,-6,-9[16.7 µM],0,.
Cc1ccc(N(C(=O)CCCC(=O)Nc2ccccn2)C(C(=O)NC2CCCC2)c2ccc(O)cc2)cc1C (stereo unspecified),0,-1,6,-8,0
Cc1noc(C)c1NC(=O)Nc1ccc2c(c1)C(=O)N([C@H](C)CO)C[C@H](C)[C@H](CN(C)Cc1ccccc1)OCCCC[C@@H](C)O2,.,25,11[16.7 µM],9,.
COC(=O)N1[C@H](Cc2ccccc2)C=C[C@]1(C)C(=O)NCc1ccccn1,-2,2,.,4,1
Cc1ccc(OCC(=O)N2CCN(C(=O)c3ccco3)CC2)cc1,2,.,.,.,0
CO[C@@H]1CN(C)C(=O)c2cc(NC(=O)C3CC3)ccc2OC[C@H](C)N(C(=O)NC(C)C)C[C@@H]1C,.,-3,.,2,.
Cc1nn(-c2cccc(Cl)c2)c2nc(C(F)(F)F)[nH]c(=O)c12,43*,.,.,.,-2
COc1ccc(NC(=O)N(C)C[C@@H]2Oc3c(NS(C)(=O)=O)cccc3C(=O)N([C@H](C)CO)C[C@@H]2C)cc1,.,-3,-1[16.7 µM],1,.
CCN(CC)S(=O)(=O)c1ccc(N2CCc3cc(OC)c(OC)cc3C2)nc1,50*,-3,.,-2,-1
COCCNC(=O)C[C@@H]1CC[C@@H]2[C@@H](COc3ccc(NC(=O)Nc4cccc(F)c4)cc3C(=O)N2C)O1,.,-4,26[16.7 µM],4,.
Nc1ccc(Br)c2cccnc12,-1,.,.,.,-1
C[C@@H]1CN([C@H](C)CO)C(=O)c2cccc(NC(=O)c3nc4ccccc4s3)c2O[C@@H]1CN(C)C(=O)Nc1ccccc1,.,3,67[16.7 µM],1,.
CCC(=O)N[C@@H]1CC[C@@H](CCn2cc(CN(C)C)nn2)O[C@@H]1CO,.,47,.,-5,.
Cc1cccc(NC(=O)CCNC(=O)c2ccccc2)c1,-1,0,.,-1,1
COc1ccc(CCNC(=O)CCn2c(=O)[nH]c3cc(OC)c(OC)cc3c2=O)cc1OC,40*,-1,0,5,-1
CCOC(=O)Cn1c(=O)oc2cc(S(=O)(=O)N(C)Cc3ccccc3)ccc21,76*,1,11,-3,0

# Screens from PubChem.
